SMILES strings stand for the structures. Activity calls are given as the source filed them. The rule behind the calls is not given here.

As usually defined, the EC50 is the midpoint of the concentration-response curve.

The species entered for one assay is Homo sapiens. The assay is described as follows: Upregulation of CD69/CD25 levels in human CD8-positive T cells expressing alpha-beta TCR. The assay is classed as functional, cell-based. Summed up:
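Healthy-donor human PBMC incubated 18 h with medium or compound (range up to 100 μM). CD3+ CD8+ αβ T cells were gated and analysed by flow cytometry for cell-surface CD69 and CD25 upregulation.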

The target of assay [1] is T1, Butyrophilin subfamily 3 member A1 (Homo sapiens, UniProt O00481). The assay is described as follows: Binding affinity to butyrophilin 3A1 in human Vgamma9/Vdelta2 T-cells assessed as activation of Vgamma9/Vdelta2 T-cells by upregulation of CD69 and CD25 after 18 hrs. Summed up: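 Healthy-donor PBMC incubated 18 h with medium or titrated compound (up to 100 μM). TCR Vγ9+/Vδ2+ cells were gated and scored by flow cytometry for surface CD69 and CD25 upregulation versus medium control.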

In assay [2] the target is T1, Butyrophilin subfamily 3 member A1. The assay is described as follows: Binding affinity to butyrophilin 3A1 in human Vgamma9/Vdelta2 T-cells assessed as activation of Vgamma9/Vdelta2 T-cell-mediated lysis of human T24 cells preincubated for 4 hrs followed by compound washout measured after 18 hrs. Summed up:
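T24 urinary bladder carcinoma cells (target) pulsed 4 h with 10 nM prodrug, medium, or 10 μM zoledronate. They were then cocultured 18 h with in vitro expanded Vγ9/Vδ2 T cells (effector) across target/effector ratios. Specific killing was scored by amine-reactive dead cell marker staining. Summary is at 1:10 target/effector, mean ± SD, n = 2, with one-way ANOVA.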
Target sequence in this assay (O00481 30-513 limits assumed): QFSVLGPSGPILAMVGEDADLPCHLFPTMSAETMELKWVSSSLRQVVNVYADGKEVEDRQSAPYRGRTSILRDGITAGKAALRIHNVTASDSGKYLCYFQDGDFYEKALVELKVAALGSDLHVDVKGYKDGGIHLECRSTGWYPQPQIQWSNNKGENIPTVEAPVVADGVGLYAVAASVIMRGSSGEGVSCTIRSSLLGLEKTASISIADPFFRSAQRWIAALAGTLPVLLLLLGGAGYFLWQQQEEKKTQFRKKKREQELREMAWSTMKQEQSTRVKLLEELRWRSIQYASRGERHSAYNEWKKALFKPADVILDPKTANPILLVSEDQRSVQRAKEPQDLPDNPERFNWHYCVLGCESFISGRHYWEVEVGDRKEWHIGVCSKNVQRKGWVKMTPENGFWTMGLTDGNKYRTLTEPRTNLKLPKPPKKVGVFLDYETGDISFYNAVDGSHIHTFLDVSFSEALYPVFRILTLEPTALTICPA

For assay [3] the target is unchanged. The assay can be described thus: Ratio of ED50 for binding affinity to butyrophilin 3A1 in human Vgamma9/Vdelta2 T-cells for Vgamma9/Vdelta2 T-cell-mediated lysis of human T24 cells to EC50 for binding affinity to butyrophilin 3A1 for activation of Vgamma9/Vdelta2 T-cells.
Target sequence in this assay (O00481 30-513 limits assumed): as above
Assay [4] shares this target. The assay can be described thus: Binding affinity to butyrophilin 3A1 in human Vgamma9/Vdelta2 T-cells assessed as activation of Vgamma9/Vdelta2 T-cells by measuring levels of CD69 and CD25 at 0.1 uM after 18 hrs relative to control. The method, boiled down:
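Healthy-donor PBMC incubated 18 h with medium or titrated compound (up to 100 μM). TCR Vγ9+/Vδ2+ cells were gated and scored by flow cytometry for surface CD69 and CD25 upregulation versus medium control. EC50 was taken from titration curves, n = 4–5 donors.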
Target sequence in this assay (O00481 30-513 limits assumed): as above

Assay [5] has the same target. The assay is described as follows: Potency index, ratio of zoledronate EC50 to test compound EC50 for binding affinity to butyrophilin 3A1 in human Vgamma9/Vdelta2 T-cells assessed as activation of Vgamma9/Vdelta2 T-cells by upregulation of CD69 and CD25.
Target sequence in this assay (O00481 30-513 limits assumed): as above
The target is the same in assay [6]. The assay can be described thus: Binding affinity to butyrophilin 3A1 in human Vgamma9/Vdelta2 T-cells assessed as activation of Vgamma9/Vdelta2 T-cells by measuring levels of CD69 and CD25 at 10 uM after 18 hrs relative to control. The method, boiled down: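 Human PBMC from healthy donors incubated 18 h with medium or compound (titrations up to 100 μM). Vγ9/Vδ2 T cells gated by TCR Vγ9 and Vδ2 expression. Surface CD69 and CD25 upregulation measured by flow staining and compared with medium control. n = 4–5 donors.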
Target sequence in this assay (O00481 30-513 limits assumed): as above

As for `COC(=O)[C@H](C)NP(=O)(OC/C=C(\C)CO[Si](C)(C)C(C)(C)C)Oc1ccccc1` (some centres not stated), the result in the assay filed under Homo sapiens was inactive. Further, the EC50 in assay [1] was determined as 1.38 nM. Also, in assay [2], the ED50 is 29500 nM. Moreover, the Ratio in assay [3] was 21400. For the same molecule, in assay [4], the Activity was 39%.

For `C/C(=C\COP(=O)(N[C@@H](C)C(=O)OCc1ccccc1)Oc1ccccc1)CO[Si](C)(C)C(C)(C)C` (some centres not stated), the outcome in the assay listed under Homo sapiens was inactive. Further, the EC50 in assay [1] was 0.45 nM. For the same molecule, the ED50 in assay [2] turned out to be 8510 nM. Further, the Ratio in assay [3] was 12900. In addition, in assay [4], the Activity was determined as 50.6%. Further, the Ratio EC50 in assay [5] worked out at 1080.

As to `O=P(O)(O)C(O)(Cn1ccnc1)P(=O)(O)O` [ZOLEDRONIC ACID], in the assay filed under Homo sapiens, the outcome was inactive. For the same molecule, in assay [1], the concentration giving a half-maximal response (EC50) is 487 nM. Also, the ED50 in assay [2] is over 100000 nM. Moreover, the Activity in assay [6] is 39.2%.

As to `C/C(=C\COP(=O)(O)OP(=O)(O)O)CO`, the outcome in the assay filed under Homo sapiens was inactive. Further, in assay [2], the ED50 is over 100000 nM.

In the case of `C/C(=C\COP(=O)(N[C@@H](C)C(=O)OC(C)C)Oc1ccccc1)CO[Si](C)(C)C(C)(C)C` (some centres not stated), in the assay filed under Homo sapiens, the result was inactive. Further, the EC50 in assay [1] was 10.6 nM. In assay [2], the ED50 stood at 83200 nM. Besides, the Ratio in assay [3] was 7830. In addition, the Activity in assay [4] was 31%.

Take `C/C(=C\COP(=O)(N[C@@H](C)C(=O)OC(C)(C)C)Oc1ccccc1)CO[Si](C)(C)C(C)(C)C` (some centres not stated): the outcome in the assay filed under Homo sapiens was inactive. In addition, the concentration for a half-maximal effect (EC50) in assay [1] turned out to be 8.92 nM. The ED50 in assay [2] was over 100000 nM. Further, the Activity in assay [4] is 29.9%.

`C/C(=C\CO)CO[Si](C)(C)C(C)(C)C`: the result in assay [1] was inactive.

Values taken from ChEMBL document CHEMBL4118107, “Synthesis and Biological Evaluation of ( E)-4-Hydroxy-3-methylbut-2-enyl Phosphate (HMBP) Aryloxy Triester Phosphoramidate Prodrugs as Activators of Vγ9/Vδ2 T-Cell Immune Responses” (J Med Chem, 2018).
